Bioassay records deposited in PubChem BioAssay by The Scripps Research Institute Molecular Screening Center.
ABHD4 inh – ABHD4 (mouse) inhibition, primary FP screen; hit rate 0.54% among 370,000; AID 720543; purified mABHD4, FP-Rh probe fluorescence polarization; Q8VD66; inhibition, % at 8.92 µM;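 active = inhibition exceeding the mean over every tested compound plus 3 SD, cut at about 30% in these data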;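 note: 0% = plate median of compound wells and 100% = S159A mutant with DMSO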
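Assay system: mouse ABHD4 enzyme, wild type / Also added: fluorescent activity-based probe FP-Rh / Doses: single nominal dose of 8.92 µM, 0.89% DMSO final / Timing: 45 min compound pre-incubation plus 60 min probe step, 25 °C / Signal: FP readout, ex 525 nm / em 598 nm / Control set: S159A mutant/DMSO as 100%, compound-well median as 0%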
pPAFAH inh – pPAFAH (human) enzyme inhibition. Q13093. recombinant pPAFAH, FP-rhodamine probe fluorescence polarization. hit rate 1.5% among 330,000. AID 463082. inhibition, % at 3.39 µM;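 active = inhibition above the mean inhibition across the screen plus 3 SD, cut at about 25% in these data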;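 note: inhibitors block binding of the rhodamine activity-based probe so polarization drops; 0% = enzyme with DMSO and 100% = wells lacking pPAFAH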
Target sequence (Q13093 whole entry, looked up): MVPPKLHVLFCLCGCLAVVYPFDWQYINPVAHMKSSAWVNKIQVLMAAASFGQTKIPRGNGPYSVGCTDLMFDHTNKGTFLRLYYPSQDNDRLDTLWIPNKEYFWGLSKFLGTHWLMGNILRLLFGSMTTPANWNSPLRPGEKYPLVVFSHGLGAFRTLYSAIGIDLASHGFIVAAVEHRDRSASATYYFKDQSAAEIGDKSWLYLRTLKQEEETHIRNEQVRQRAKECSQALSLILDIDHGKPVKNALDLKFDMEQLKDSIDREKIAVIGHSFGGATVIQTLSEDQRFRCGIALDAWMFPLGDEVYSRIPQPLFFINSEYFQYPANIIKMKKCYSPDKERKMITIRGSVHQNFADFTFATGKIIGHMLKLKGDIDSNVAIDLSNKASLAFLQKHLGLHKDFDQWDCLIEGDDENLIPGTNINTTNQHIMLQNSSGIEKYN
TCR-CD3 inh – blocks the human TCR-CD3 interaction | TAMRA-labeled TCR probe fluorescence, biochemical | inhibition, % at 9.4 µM | hit rate 0.37% among 360,000; in the data active = inhibition above about 19%;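 note: recombinant mutant TCR 2C K166C tagged with TAMRA read by polarization; 0% = receptor in buffer alone and 100% = receptor with positive control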
HTRA1 inh – blocks human HTRA1 serine peptidase. Q92743. recombinant HTRA1, FP-rhodamine activity-based probe, fluorescence polarization. inhibition, % at 5.96 µM. hit rate 0.5% among 340,000; in the data active = inhibition above about 36%;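 note: 0% = enzyme with DMSO and 100% = wells lacking enzyme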
SIAE primary – blocks human sialic acid acetylesterase; Q9HAT2; SIAE FP-Rh probe binding, fluorescence polarization; inhibition, % at 9.66 µM; hit rate 0.69% among 370,000;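 active = inhibition above a cutoff: mean of compounds within the control limits plus 3 SD of those, cut at about 17% in these data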;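 note: 0% = plate median of compound wells and 100% = probe without SIAE protein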
SIAE inh conf – human SIAE inhibition, confirmation | shares compounds with SIAE primary | SIAE FP-Rh activity-based probe, fluorescence polarization | inhibition, % at 9.66 µM | hit rate 13% among 2,300;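 active = mean inhibition of the replicates above the hit cutoff set in the primary screen, cut at about 17% in these data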;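 note: 0% = SIAE with DMSO and probe and 100% = probe without SIAE; inhibitors lower polarization as more probe stays unbound to SIAE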
The depositor's hits bear a star; . = no result shown. In the library only some 2.3% were active in any assay of this set; here they are far more common.

SMILES	ABHD4 inh	pPAFAH inh	TCR-CD3 inh	HTRA1 inh	SIAE primary	SIAE inh conf
O=C(NS(=O)(=O)c1ccccc1[N+](=O)[O-])[C@H]1O[C@@H](n2ccc(=O)[nH]c2=O)[C@H](O)[C@@H]1O	-1	.	4	.	30*	30*
CN1c2ccccc2C2(C)CCCC3=Cc4cc([N+](=O)[O-])cc([N+](=O)[O-])c4OC312 (stereo not drawn)	-5	1	-1	3	52*	-7
COC(=O)c1cnn(-c2ccc(F)cc2F)c1/C=N/NC(=S)Nc1ccccc1	-4	.	.	.	-1	.
COc1cc(OC)c(OC)cc1/C=N/NC(=O)C[n+]1ccccc1	4	2	7	-1	49*	-2
CN(c1ccccc1)S(=O)(=O)c1cccc(NC(=O)CSc2ncn[nH]2)c1	-7	2	-4	-9	18*	0
COc1ccc2nc(C(c3ccc(C)cc3)n3c(-c4ccccc4Br)nc4ccccc43)[nH]c2c1 (stereo not drawn)	9	.	3	.	27*	-3
CCOC(=O)[C@@]12CN(C(=O)OC(C)(C)C)CC=C1N(Cc1ccc(OC)cc1)C(=O)[C@H]2CC(=O)N1CCOCC1	6	.	.	.	0	.
Cn1cccc1Cc1nnc(SCC(=O)Nc2ccc3c(c2)OCCO3)n1-c1ccc(F)cc1	4	10	-2	-5	20*	-5
CC(CCN1CCC(C(O)(c2ccccc2)c2ccccc2)CC1)Oc1cc(F)cc(C#N)c1 (stereo not drawn)	5	.	.	.	-3	.
S=C(NCC1CCCO1)Nc1ccccc1 (stereo not drawn)	1	2	4	2	21*	0
O=C1CCCN1c1ccc(S(=O)(=O)N2CCCCC2)cc1	0	3	-9	-6	17*	-1
NC(Cc1ccc(C(F)(F)F)cc1)c1csc(NC(=O)Nc2ccccc2Cc2ccccc2)n1 (stereo not drawn)	5	.	-15	.	17*	23*
Cc1ccc(C(=O)NCC(c2ccco2)N2CCc3ccccc32)cc1 (stereo not drawn)	1	3	0	1	21*	3
CC(=O)Nc1ccc(OCC(O)Cn2c(C)nc3ccccc32)cc1 (stereo not drawn)	-2	5	3	3	19*	-5
N#CCc1cnc2ccccc2n1	8	11	2	28	18*	-2
CC1CC(C)CN(CCCNS(=O)(=O)c2cc3c(cc2Br)CCN3C(=O)C2CC2)C1 (stereo not drawn)	-4	.	.	.	5	.
C/C(=N\NC(=O)c1ccccc1O)c1ccc(NC(=O)Cc2ccccc2)cc1	2	0	6	11	18*	0
COC(=O)[C@]12C[C@H](CC(=O)NCC3CCCCC3)C(=O)N(Cc3ccco3)C1=C[C@H](C(C)(C)C)O[C@@H]2C	11	.	.	.	1	.
Nc1ccc2nc(-c3ccccn3)[nH]c2c1	11	10	1	27	51*	9
COc1ccc(CC(=O)c2ccc(OC)c(OC)c2)cc1	-6	0	0	2	17*	3
O=C(CCn1nnc(-c2cccs2)n1)N1CCCC1	0	.	.	.	-5	.
CC1CCC(C(C)C)C(OC(=O)COC(=O)c2cc(O)ccc2N)C1 (stereo not drawn)	26	12	5	18	20*	9
Cn1ccc2c(N3CCOCC3)cc3c(c21)C1CCC3O1 (stereo not drawn)	10	.	-3	.	1	.
COc1ccc(OC)c(S(=O)(=O)N2CCC(c3cn4ccccc4n3)CC2)c1	4	.	.	.	1	.
O=C(C1CC1)N1CCN(c2ccc(O)cc2)CC1	19	2	1	1	19*	4
SMILES	ABHD4 inh	pPAFAH inh	TCR-CD3 inh	HTRA1 inh	SIAE primary	SIAE inh conf
Cn1c(=O)c2c(SCC(=O)Nc3ccccc3F)nc(-c3ccccc3F)nc2n(C)c1=O	-2	-3	3	9	23*	1
O=C(NCC1CCCO1)c1nnc(Cc2ccc(F)cc2)o1 (stereo not drawn)	-2	8	-2	-3	18*	-5
CCCCN1C(=O)N2CCc3ccccc3C2CS1(=O)=O (stereo not drawn)	-4	.	.	.	-8	.
COc1cc(C(=O)N/N=C/c2cn(Cc3ccccc3)c3ccccc23)ccc1O	11	.	9	0	25*	10
CCC1C/C(=C\c2cc(OC)c(OC)cc2OC)C(=O)/C(=C/c2cc(OC)c(OC)cc2OC)C1 (stereo not drawn)	.	15	.	5	.	.
Cc1ccc(S(=O)(=O)N2CCC(=O)N([C@H](COCc3ccc(Cl)cc3)C(C)C)CC2)cc1	7	.	-4	.	-4	.
O=C(N/N=C/c1c[nH]c2ccccc12)c1cc(Cl)ccc1O	15	9	0	14	18*	4
Clc1ccc(SCc2csc(N3CCOCC3)n2)cc1	0	1	5	0	18*	-1
CCOc1ccc(N(CC(=O)Nc2c(C)n(C)n(-c3ccccc3)c2=O)S(=O)(=O)c2ccc(C)c(C)c2)cc1	-5	.	.	.	-1	.
COc1ccccc1CCn1cnc(-c2ccc(F)cc2)c1CC(C)C	5	.	-4	.	8	.
O=C(NCC1CCN(C(=O)C(=O)c2cccs2)CC1)c1ccc2c(c1)CCO2	4	.	-7	.	-3	.
O=C(Cn1c(O)c(/C=C2\C=Nc3ccccc32)sc1=O)N1CCOCC1	6	5	6	-1	4	.
COc1cc(NC(=O)c2ccccc2)c(C)cc1NC(=O)CSc1nnc(-c2ccco2)n1Cc1ccco1	-2	.	.	.	-2	.
N#Cc1ccc(/C=C2\CC3(OC(=O)c4ccccc4)CCCN2C3)cc1 (stereo not drawn)	4	.	.	.	-8	.
COc1ccc(S(=O)(=O)Nc2ccccc2C(=O)Nc2nc(-c3ccc(F)cc3)cs2)cc1OC	-22	15	-2	-32	-8	.
COCCNc1nc(NCC2CCCCC2)c2sc(-c3ccccc3)cc2n1	19	.	-4	.	20*	32*
O=c1[nH][nH]c(=O)n1-c1ccccc1	6	-1	0	3	20*	-2
COc1ccc(-c2cc(=O)oc3cc(OC(=O)C4CCCCC4)ccc23)cc1	-6	-2	-3	-18	-2	.
COc1ccc(OCCn2cc(/C(N)=N/O)c3ccccc32)cc1	2	-1	-5	-11	7	.
CC(=O)Nc1ccc(S(=O)(=O)Nc2ccc(Cl)cn2)cc1	-1	1	9	-2	88*	3
Cc1ccc(O)c(Nc2c3ccccc3nc3ccccc23)c1	22	12	3	20	37*	-7
c1cc2c3c(cccc3c1)C(N1CCCCCC1)=N2	-5	3	-7	2	2	.
COc1cc(/C=N/Nc2ccc([N+](=O)[O-])cc2S(=O)(=O)N2CCOCC2)cc(OC)c1OC	3	4	8	-4	4	.
C[C@H]1CCCN1c1ccc2c(c1)O[C@H]1CCN(C1)S2(=O)=O	17	.	.	.	0	.
c1ccc(NN(Cc2ccccn2)c2ccccc2)cc1	10	.	-8	-3	5	.
